Data on 20 sequences can be found in the EternaBench riboswitch data.

The data set deals with MS2 coat protein. The experiment in a line: apparent Kd, MS2 coat protein; higher = weaker binding; RNA-MaP array. Put shortly:
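RNA designs were transcribed from sequenced DNA templates on an Illumina sequencing chip and then incubated at room temperature with fluorescently labeled MS2 coat protein at 1.5 nM to 3 μM, with or without input ligand, in Tris-HCl pH 7.5 buffer containing KCl, MgCl2, BSA, DTT, tRNA and Tween20. Incubation lasted 0.8–1.5 h at the lowest protein concentrations and 10–20 min at the highest. Apparent Kd is the median of binding-curve fits made for each cluster. Designs measured on fewer than 10 clusters were excluded.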

Where [1] appears, read: designed as: ON switch for flavin mononucleotide, no ligand.
Where [2] appears, read: ligand present: flavin mononucleotide, designed as: ON switch for flavin mononucleotide.
The mark [3] stands for this setting: designed as: ON switch for tryptophan, no ligand.
[4] abbreviates: ligand present: tryptophan, designed as: ON switch for tryptophan.
Setting [5] is: designed as: OFF switch for flavin mononucleotide, no ligand.
The mark [6] stands for this setting: ligand present: flavin mononucleotide, designed as: OFF switch for flavin mononucleotide.

What is called apparent Kd is a dissociation constant that holds for the conditions of the assay.

Turning to “AUUUAGCAUAUACAUGAGGAUCACCCAUGUCUGAUACAUAGUAGAAGGCCCGUUAAGACAUACAGGGAGGAUAUACGUACAUGU”, the “apparent Kd” value runs as follows: under setting [1], 0.049 µM; under setting [2], 0.00985 µM.
The corresponding values for “UGAUCAGAACAGAAGGAGUAGUCUGCCUUGCUACUAGGAUAUGUUACAUGAGGAUCACCCAUGUGUUUAGGAUUGCCAUAAAGG” are 0.0131 µM and 0.00908 µM.
The corresponding values for “GGGAAACAUGAGGAUCACCCAUGUGUACAUAAGUAAGGAUAUAGAAGAGGUGACAGUGGUCUAGAAGGUACAACAC” are 0.0656 µM and 0.0464 µM.
The matching figures for “GGGCCACAUAAGAAGGUGAGCCACAGCGGCGUUCAAGGAUAUUAUAGGUAACCCACCAGACAUGAGGAUCACCCAUGUAGUGUC”: 0.0367 µM and 0.0252 µM.
“GCGUUGGCCACGGCCGCCACUCAGGUACCGCGCGUAGUGAACUUACAUGAGGAUCACCCAUGUCUGAGGACCGGGUGGCCGCCAC”: the “apparent Kd” value is 0.0373 µM under setting [3] and 0.0462 µM under setting [4].
For the sequence “AUCGAUAAGAAGAAGGCAUUGGCGAUGACGUUAUGAGGAUAUUCAACUACAGCUUGACCACUACAUGAGGAUCACCCAUGUGAA”, the “apparent Kd” value is 0.0196 µM under setting [1] and 0.0121 µM under setting [2].
“AAUGACGCGAAGAAGGACUGAUACCAGCUAAAAGUAGGAUAUUCUGAACGUGGACGGUUUACAUGAGGAUCACCCAUGUAUGAA”: the “apparent Kd” value under setting [5] stood at 0.00929 µM and the “apparent Kd” value under setting [6] was 0.00901 µM.
Turning to “UUUGAAAAGCAGAAGGUUCAUAACAUGAGGAUCACCCAUGUGACAUUAAUGAUCCGGUUUUUACGAAAGGAUAUGCUUCUCCUA”, the “apparent Kd” value was determined as 0.00833 µM under setting [5] and 0.0326 µM under setting [6].
For “AGGAGACAUGAGGAUCACCCAUGUCCAGAUACCAGAAUGUCUUUGUUCCCUUGGCAGCUGUGGAAAUCUGACCUGCCUCGGUCUG”, the “apparent Kd” value is, setting by setting: (designed as: ON switch for theophylline, no ligand) 0.0142 µM; (ligand present: theophylline, designed as: ON switch for theophylline) 0.0157 µM.
For the sequence “UAACCGUGAGGAUAUACAUGAGGAUCACCCAUGUGGUUUUGCUGCGCACAUACUUUAUGUAGAAGGCACAACUG”, the “apparent Kd” value came out at 0.05 µM under setting [5] and 0.0599 µM under setting [6].
In the case of “AAAACGGGUUAGAAGGGCAAUUUUGAUGACAGUGCAGGAUAUAACUUGUGUCCGAAUAUGGACAUGAGGAUCACCCAUGUUAGU”, the “apparent Kd” value reads like this: under setting [1], 0.468 µM; under setting [2], 0.185 µM.
In the case of “AUGUCGGCAGGAUAUACUGGAACUUGACCCGUGAACACGAUACAUGAGGAUCACCCAUGUAGAAGGGCCUAAAA”, the “apparent Kd” value under setting [5] is 0.0115 µM and the “apparent Kd” value under setting [6] is 0.0434 µM.
On to “CCACGGAGUUUAGGAUAUGUCGGCUUGGAGUUUACAGAAGGAAAUUGCGCAGCCACAUGAGGAUCACCCAUGUUCGGAAAUACG”, for which the “apparent Kd” value under setting [1] worked out at 0.031 µM and the “apparent Kd” value under setting [2] turned out to be 0.0214 µM.
The corresponding values for “CGUAAUGCACUAGGAUAUGUUGUAUAUACAACGACAGAAGGAGUUCCACAUGAGGAUCACCCAUGUCCAAACCAAUACUCAUCG” are 0.0782 µM and 0.064 µM.
On to “GAAUUAAAUCAAGGAUAUCUGUGGAAGCGGACCUCUUACAUGAGGAUCACCCAUGUUCGCGAGCAAGAGAAGGUGAUUAGCGAA”, for which the “apparent Kd” value by setting is: under setting [5], 0.414 µM; under setting [6], 0.131 µM.
The corresponding values for “UUGAUAGCAGGAUAUACCAGUCAUGUCUCGCAAUUUACCCGACAUGAGGAUCACCCAUGUAGAAGGGCUGUUUA” are 0.0153 µM and 0.0145 µM.
The matching figures for “CAAUGGACGGUAGGAUAUGUACUAGAGAAGCAGACAGAAGGACCUAGUCCGACAUGAGGAUCACCCAUGUGAAACCCGGUCCAG”: 0.00683 µM and 0.00644 µM.
Turning to “UAAUUCAGGGAGAAGGUCUGAUCGUAACAUGCAGAAGGAUAUCCCAAUAACAUGAGGAUCACCCAUGUUUUGUUAUGCGUCAAC”, the “apparent Kd” value is 0.083 µM under setting [1] and 0.0198 µM under setting [2].
“GGCUACAUGAGGAUCACCCAUGUUUCUCGUCGAGGACCGGUACGGCCGCCACUCGUUGUUGGGACUCAGUAUCAGUCGUUAGUUU”: the “apparent Kd” value under setting [3] stood at 0.0255 µM and the “apparent Kd” value under setting [4] stood at 0.057 µM.
Take “CAAAUGAGAGGAUAUACAAUUAGAUUUCAAAGUCACAUCAGACAUGAGGAUCACCCAUGUAGAAGGCUCGGAUA”: the “apparent Kd” value under setting [5] is 0.0237 µM and the “apparent Kd” value under setting [6] was 0.193 µM.
